18 molecules from ChEMBL document CHEMBL1833840, “RGD mimetics containing phthalimidine fragment as novel ligands of fibrinogen receptor” (Bioorg Med Chem Lett, 2011) can be followed below.

The test system of one test is Platelet. The test can be described thus: Inhibition of ADP-induced platelet aggregation in human platelet rich plasma by Borns method. It is filed as functional. In outline: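 Human platelet-rich plasma stimulated with ADP, with aggregation followed by Born's method.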
The target in test [1] is Integrin alpha-IIb/beta-3 (Homo sapiens) (UniProt P08514). The test can be described thus: Displacement of FITC-labeled fibrinogen from alphaIIbbeta3 in human platelets.
Chain of Integrin alpha-IIb/beta-3 (Homo sapiens) (P08514 whole entry, looked up): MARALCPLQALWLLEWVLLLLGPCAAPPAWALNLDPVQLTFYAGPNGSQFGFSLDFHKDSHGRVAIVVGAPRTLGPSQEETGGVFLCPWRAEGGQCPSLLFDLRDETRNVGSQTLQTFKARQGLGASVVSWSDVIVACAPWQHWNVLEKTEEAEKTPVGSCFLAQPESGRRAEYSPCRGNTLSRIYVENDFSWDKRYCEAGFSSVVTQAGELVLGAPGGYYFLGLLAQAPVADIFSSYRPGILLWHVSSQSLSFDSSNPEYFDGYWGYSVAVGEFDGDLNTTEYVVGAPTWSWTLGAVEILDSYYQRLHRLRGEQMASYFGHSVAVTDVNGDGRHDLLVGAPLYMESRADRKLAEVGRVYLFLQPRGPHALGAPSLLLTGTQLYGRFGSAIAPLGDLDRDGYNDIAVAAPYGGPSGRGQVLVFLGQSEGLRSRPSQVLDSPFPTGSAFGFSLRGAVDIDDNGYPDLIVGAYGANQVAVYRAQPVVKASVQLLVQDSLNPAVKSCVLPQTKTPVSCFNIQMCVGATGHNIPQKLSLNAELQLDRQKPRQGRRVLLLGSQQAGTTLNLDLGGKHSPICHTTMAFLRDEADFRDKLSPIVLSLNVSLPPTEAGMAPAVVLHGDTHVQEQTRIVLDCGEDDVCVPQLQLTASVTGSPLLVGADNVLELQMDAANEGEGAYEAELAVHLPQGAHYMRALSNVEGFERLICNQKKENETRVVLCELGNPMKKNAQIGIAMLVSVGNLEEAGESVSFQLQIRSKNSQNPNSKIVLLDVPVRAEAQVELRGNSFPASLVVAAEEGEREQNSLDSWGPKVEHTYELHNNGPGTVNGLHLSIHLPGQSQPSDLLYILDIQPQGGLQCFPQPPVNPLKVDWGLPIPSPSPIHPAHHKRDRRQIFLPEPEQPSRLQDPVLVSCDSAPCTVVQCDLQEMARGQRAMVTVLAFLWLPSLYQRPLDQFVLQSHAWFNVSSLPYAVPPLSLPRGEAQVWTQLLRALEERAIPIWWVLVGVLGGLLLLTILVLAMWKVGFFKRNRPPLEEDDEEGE

As for `O=C(O)CN1Cc2ccc(NC(=O)c3ccc(C4CCNCC4)cc3)cc2C1=O`, the figures for the half-inhibitory concentration (IC50) (in the test on Platelet; in test [1]) were 24 µM and 270 nM, respectively.

Turning to `O=C(O)CN1Cc2ccc(NC(=O)c3ccc4c(c3)CNCC4)cc2C1=O`, the figures for the concentration for half-maximal inhibition (IC50) (in the test with Platelet; in test [1]) were 120 µM and 1200 nM, respectively.

With `O=C(O)CCN1Cc2ccc(NC(=O)CCCC3CCNCC3)cc2C1=O`, the half-maximal inhibitory concentration (IC50) with Platelet came to 5.9 µM; in test [1] it was 5.5 nM.

In the case of `O=C(O)CCN1Cc2ccc(NC(=O)c3ccc(C4CCNCC4)cc3)cc2C1=O`, the IC50 with Platelet was 9.6 µM; in test [1], 6.8 nM.

The molecule `O=C(O)CCN1Cc2ccc(NC(=O)c3ccc(N4CCNCC4)cc3)cc2C1=O` yielded an IC50 in the test on Platelet of 0.54 µM.

Regarding `O=C(O)CCN1Cc2ccc(NC(=O)c3ccc4c(c3)CNCC4)cc2C1=O`, the IC50 with Platelet is 1.1 µM; in test [1], 6.5 nM.

Take `O=C(O)CCCN1Cc2ccc(NC(=O)CCCC3CCNCC3)cc2C1=O`: in the test on Platelet, half-maximal inhibition (IC50) was put at 51 µM. This lies in the double-digit micromolar range.

In the test with Platelet, `O=C(O)CCCN1Cc2ccc(NC(=O)c3ccc(C4CCNCC4)cc3)cc2C1=O` registered a 50% inhibitory concentration (IC50) of 410 µM.

Molecule `O=C(O)CCCN1Cc2ccc(NC(=O)c3ccc4c(c3)CNCC4)cc2C1=O` gave an IC50 with Platelet of 330 µM.

In the case of `O=C(O)CCNC(=O)CCNC(=O)c1ccc2c(c1)CNCC2`, the values for the IC50 (with Platelet; in test [1]) were 1.1 µM and 22 nM, respectively.

The molecule `Cc1ccc(S(=O)(=O)N[C@@H](CNC(=O)Cc2cn(CCCC3CCNCC3)c3ccccc23)C(=O)O)cc1` yielded an IC50 in the test with Platelet of 4.5 µM.

In turn, `N=C(N)c1ccc(C(=O)Nc2ccc3c(c2)CCN(CC(=O)O)C3)cc1` showed a half-maximal inhibitory concentration (IC50) with Platelet of 0.09 µM.

For the molecule `O=C(O)CN1Cc2ccc(NC(=O)CCCC3CCNCC3)cc2C1=O`, in the test on Platelet, the midpoint of inhibition, the IC50, lay at 66 µM.

The molecule `O=C(O)CCNC(=O)c1ccc2c(c1)C(=O)N(CCC1CCNCC1)C2` came in with an IC50 in the test on Platelet of 0.025 µM. Compared with the last molecule, the IC50 is about 2600-fold lower.

`CC(CC(=O)O)N1Cc2ccc(NC(=O)CCCC3CCNCC3)cc2C1=O` (racemic): the IC50 with Platelet amounted to 5.4 µM; in test [1] it was 350 nM.

Regarding `CC(CC(=O)O)N1Cc2ccc(NC(=O)c3ccc(C4CCNCC4)cc3)cc2C1=O` (racemic), in the test on Platelet, the half-maximal inhibitory concentration (IC50) worked out at 6.2 µM. This counts as single-digit micromolar.

With `CC(CC(=O)O)N1Cc2ccc(NC(=O)c3ccc(N4CCNCC4)cc3)cc2C1=O` (racemic), the results for the half-inhibitory concentration (IC50) (in the test on Platelet; in test [1]) were 3.74 µM and 37 nM, respectively.

As for `CC(CC(=O)O)N1Cc2ccc(NC(=O)c3ccc4c(c3)CNCC4)cc2C1=O` (racemic), the 50% inhibitory concentration (IC50) worked out at 0.086 µM in the test on Platelet and 6.5 nM in test [1].
